{
  "source": "ChEMBL document CHEMBL5335845",
  "about": "“Discovery of GLPG2737, a Potent Type 2 Corrector of CFTR for the Treatment of Cystic Fibrosis in Combination with a Potentiator and a Type 1 Co-corrector” (J Med Chem, 2024)",
  "key": {"[1]": {"assay": "Metabolic stability in human liver microsomes assessed as unbound intrinsic clearance at 1 uM incubated for 30 mins by LC-MS/MS analysis", "assay_type": "ADME, Microsome", "conditions": "0.5 h; call rule not given here"}, "[2]": {"assay": "Metabolic stability in rat liver microsomes assessed as unbound intrinsic clearance at 1 uM incubated for 30 mins by LC-MS/MS analysis", "assay_type": "ADME, Microsome", "conditions": "0.5 h"}, "[3]": {"assay": "Metabolic stability in rat hepatocyte assessed as unbound intrinsic clearance at 1 uM incubated for 180 mins by LC-MS/MS analysis", "assay_type": "ADME, cell-based", "conditions": "hepatocytes, 3 h"}, "[4]": {"assay": "Clearance in Sprague-Dawley rat at 1 mg/kg, iv measured after 24 hrs by LC-MS/MS analysis", "assay_type": "ADME, organism-based", "conditions": "in vivo"}, "[5]": {"assay": "Metabolic stability in human hepatocyte assessed as unbound intrinsic clearance at 1 uM incubated for 180 mins by LC-MS/MS analysis", "assay_type": "ADME, cell-based", "conditions": "hepatocytes, 3 h"}, "[6]": {"biological_target": "T1, Cytochrome P450 3A4 (Homo sapiens, UniProt P08684)", "T1 sequence (P08684 whole entry)": "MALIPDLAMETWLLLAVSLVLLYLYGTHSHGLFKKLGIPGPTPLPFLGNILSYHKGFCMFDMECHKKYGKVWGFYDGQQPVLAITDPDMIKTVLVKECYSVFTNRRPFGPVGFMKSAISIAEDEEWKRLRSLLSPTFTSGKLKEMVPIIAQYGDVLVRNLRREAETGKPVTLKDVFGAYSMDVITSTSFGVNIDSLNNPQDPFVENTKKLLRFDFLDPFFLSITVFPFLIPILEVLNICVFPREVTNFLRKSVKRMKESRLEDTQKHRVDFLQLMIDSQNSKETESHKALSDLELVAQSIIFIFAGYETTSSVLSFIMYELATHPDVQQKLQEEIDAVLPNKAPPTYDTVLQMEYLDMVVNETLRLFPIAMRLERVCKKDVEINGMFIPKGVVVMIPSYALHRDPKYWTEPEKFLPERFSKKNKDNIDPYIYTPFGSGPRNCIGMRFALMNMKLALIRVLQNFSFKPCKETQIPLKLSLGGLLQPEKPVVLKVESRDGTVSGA", "assay": "Induction of CYP3A4 in human hepatocytes assessed as mRNA at 10 uM after 72 hrs by qPCR analysis relative to rifampicin", "assay_type": "ADME, cell-based, Hepatocyte", "how_it_was_run": "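Single-donor cryopreserved human hepatocytes, 0.1 × 10^6 cells/well, exposed to 10 μM compound (0.1% DMSO) in triplicate for 72 h with daily renewal; RNA RT-qPCR for CYP3A4 vs endogenous control, 2^-ΔΔCT relative to vehicle, expressed as % of 10 μM rifampicin.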"}, "[7]": {"assay": "Unbound clearance in Sprague-Dawley rat at 5 mg/kg, po or 0.1 mg/kg, iv measured upto 24 hrs by LC-MS/MS analysis", "assay_type": "ADME, organism-based", "conditions": "in vivo", "how_it_was_run": "(§1)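 Male Sprague–Dawley rats (6–8 weeks), iv tail-vein bolus 0.1 mg/kg in PEG200/water 60/40, or oral gavage 5 mg/kg suspension in 0.5% MC after ≥12 h fast; plasma (Li-heparin) sampled to 24 h, n = 3 per route, LC-MS/MS; noncompartmental analysis.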"}, "[8]": {"assay": "Volume of distribution at steady state in Beagle dog at 5 mg/kg, po or 0.1 mg/kg, iv measured upto 24 hrs by LC-MS/MS analysis", "assay_type": "ADME, organism-based, Canis lupus familiaris", "conditions": "in vivo"}, "[9]": {"assay": "Thermodynamic solubility of the compound at pH 7.4 measured after 24 hrs by LC-MS/MS analysis", "assay_type": "physicochemical", "conditions": "buffer, read-out: Therm_solubility", "how_it_was_run": "(§2)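 Solid compound at 1 mg/mL in fasted simulated gastric fluid or pH 7.4 buffer, stirred 24 h at room temperature, centrifuged and filtered, diluted and quantified by LC-MS/MS against standard curve.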"}, "[10]": {"assay": "Plasma clearance in Beagle dog iv measured upto 24 hrs by LC-MS/MS analysis"}, "[11]": {"assay": "Thermodynamic solubility of the compound in fasted simulated gastric fluid measured after 24 hrs by LC-MS/MS analysis", "assay_type": "physicochemical", "conditions": "read-out: Therm_solubility", "how_it_was_run": "as §2"}, "[12]": {"biological_target": "T1, Cytochrome P450 3A4", "assay": "Inhibition of CYP3A4 in human liver microsomes using testosterone as substrate in presence of NADPH by LC/MS/MS analysis", "assay_type": "ADME, Microsome"}, "[13]": {"assay": "Plasma clearance in Sprague-Dawley rat at 5 mg/kg, po or 0.1 mg/kg, iv measured upto 24 hrs by LC-MS/MS analysis", "assay_type": "ADME, organism-based", "conditions": "in vivo", "how_it_was_run": "as §1"}, "[14]": {"biological_target": "Sigma receptor (Homo sapiens, UniProt Q99720+Q5BJF2)", "assay": "Inhibition of human Sigma receptor", "assay_type": "protein assay", "how_it_was_run": "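Radioligand binding panel: displacement of cognate radioligand from human H1 or Sigma receptor, IC50 determined.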"}, "[15]": {"assay": "Plasma protein binding in dog at 5 uM measured after 4 hrs under shaking by LC-MS/MS analysis", "assay_type": "ADME, cell-free, Canis lupus familiaris", "conditions": "read-out: PPB (converted)", "how_it_was_run": "(§3)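 Equilibrium dialysis of compound 5 μM (0.5% DMSO) in plasma against PBS pH 7.4, 4 h at 37 °C with shaking; matrix-matched samples, acetonitrile precipitation, LC-MS/MS; % bound from plasma and buffer peak areas.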"}, "[16]": {"assay": "Metabolic stability in dog hepatocyte assessed as unbound intrinsic clearance at 1 uM incubated for 180 mins by LC-MS/MS analysis", "assay_type": "ADME, cell-based, Canis lupus familiaris", "conditions": "hepatocytes, 3 h"}, "[17]": {"assay": "Apparent permeability from apical to basolateral side in MDCKII-MDR1 cells at 10 uM measured after 1 hr by LC-MS/MS analysis", "assay_type": "ADME, cell-based, Canis lupus familiaris", "conditions": "dog, MDCK-MDR1"}, "[18]": {"assay": "Half life in Beagle dog at 0.1 mg/kg, iv measured upto 24 hrs by LC-MS/MS analysis", "assay_type": "ADME, organism-based, Canis lupus familiaris", "conditions": "in vivo"}, "[19]": {"assay": "Volume of distribution at steady state in Sprague-Dawley rat at 5 mg/kg, po or 0.1 mg/kg, iv measured upto 24 hrs by LC-MS/MS analysis", "assay_type": "ADME, organism-based", "conditions": "in vivo", "how_it_was_run": "as §1"}, "[20]": {"assay": "Genotoxicity in Salmonella typhimurium by Ames test", "assay_type": "toxicity", "conditions": "salmonella enterica subsp. enterica serovar typhimurium"}, "[21]": {"assay": "Unbound clearance in Beagle dog at 5 mg/kg, po measured upto 24 hrs by LC-MS/MS analysis", "assay_type": "ADME, organism-based, Canis lupus familiaris", "conditions": "in vivo", "how_it_was_run": "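Male Beagle dogs (n = 3), iv 10 min […], then after 3-day washout oral gavage 5 or 1 mg/kg in PEG400/0.5% MC or 0.5% MC after ≥12 h fast; jugular or cephalic blood (Li-heparin) to 24 h, plasma by LC-MS/MS.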"}, "[22]": {"assay": "Plasma protein binding in rat at 5 uM measured after 4 hrs under shaking by LC-MS/MS analysis", "assay_type": "ADME, cell-free", "conditions": "read-out: PPB (converted)", "how_it_was_run": "as §3"}, "[23]": {"assay": "Intestinal permeability across apical to basolateral side in human Caco-2 cells at 10 uM measured after 1 hr by LC-MS/MS analysis", "assay_type": "ADME, cell-based", "conditions": "read-out: permeability"}, "[24]": {"assay": "Plasma protein binding in human at 5 uM measured after 4 hrs under shaking by LC-MS/MS analysis", "assay_type": "ADME, cell-free", "conditions": "read-out: PPB (converted)", "how_it_was_run": "as §3"}, "[25]": {"biological_target": "T1, Cytochrome P450 3A4", "assay": "Inhibition of CYP3A4 in human liver microsomes using midazolam as substrate in presence of NADPH by LC/MS/MS analysis", "assay_type": "ADME, Microsome"}, "[26]": {"biological_target": "Voltage-gated inwardly rectifying potassium channel KCNH2 (Homo sapiens, UniProt Q12809)", "sequence (Q12809 whole entry)": "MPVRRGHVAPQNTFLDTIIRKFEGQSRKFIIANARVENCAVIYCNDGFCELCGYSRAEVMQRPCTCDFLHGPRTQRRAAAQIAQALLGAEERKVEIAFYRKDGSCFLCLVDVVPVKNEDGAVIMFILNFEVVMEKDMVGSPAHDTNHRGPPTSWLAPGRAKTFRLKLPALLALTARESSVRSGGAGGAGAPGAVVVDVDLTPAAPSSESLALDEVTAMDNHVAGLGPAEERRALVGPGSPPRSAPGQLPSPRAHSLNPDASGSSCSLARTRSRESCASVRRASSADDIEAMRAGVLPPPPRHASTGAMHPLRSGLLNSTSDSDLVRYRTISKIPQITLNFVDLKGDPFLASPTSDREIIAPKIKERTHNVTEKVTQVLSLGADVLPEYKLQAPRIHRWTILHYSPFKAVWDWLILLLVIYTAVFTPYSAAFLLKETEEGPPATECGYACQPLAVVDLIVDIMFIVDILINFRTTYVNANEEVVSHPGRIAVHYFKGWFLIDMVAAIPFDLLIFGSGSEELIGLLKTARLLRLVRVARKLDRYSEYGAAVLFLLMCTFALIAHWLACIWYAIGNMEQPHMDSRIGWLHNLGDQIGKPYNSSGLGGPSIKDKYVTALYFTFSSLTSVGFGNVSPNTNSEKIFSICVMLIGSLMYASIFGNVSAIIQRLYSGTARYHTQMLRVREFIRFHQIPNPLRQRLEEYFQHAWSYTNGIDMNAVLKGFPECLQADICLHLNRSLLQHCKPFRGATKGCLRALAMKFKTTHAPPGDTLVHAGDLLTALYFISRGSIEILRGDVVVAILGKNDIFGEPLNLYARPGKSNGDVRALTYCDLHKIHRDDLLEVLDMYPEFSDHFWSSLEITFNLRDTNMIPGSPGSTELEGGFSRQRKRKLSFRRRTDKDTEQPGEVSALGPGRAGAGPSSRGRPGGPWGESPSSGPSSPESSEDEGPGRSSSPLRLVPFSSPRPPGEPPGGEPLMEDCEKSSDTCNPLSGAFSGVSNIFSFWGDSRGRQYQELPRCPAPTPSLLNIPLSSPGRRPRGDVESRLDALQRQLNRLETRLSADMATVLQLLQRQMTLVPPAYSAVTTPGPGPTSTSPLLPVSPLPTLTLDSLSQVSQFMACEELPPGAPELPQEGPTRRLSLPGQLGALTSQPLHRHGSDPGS", "assay": "Inhibition of human ERG by manual patch clamp test", "assay_type": "toxicity"}, "[27]": {"assay": "Half life in Sprague-Dawley rat at 0.1 mg/kg, iv measured upto 24 hrs by LC-MS/MS analysis", "assay_type": "ADME, organism-based", "conditions": "in vivo", "how_it_was_run": "as §1"}},
  "data": [
    {"smiles": "COc1ccc(-c2cc(C(=O)O)nc3c2c(C)nn3-c2ccccc2)cc1", "values": [
      {"measurement": "CL free", "setting": "[1]", "value": 10.4, "unit": "L/h/kg"},
      {"measurement": "CL free", "setting": "[2]", "value": 10.8, "unit": "L/h/kg"},
      {"measurement": "CL free", "setting": "[3]", "value": 18.3, "unit": "L/h/kg"}
    ]},
    {"smiles": "O=C(O)c1cc(-c2ccc(N3CCOCC3)cc2)c2c(C3CCC3)nn(-c3ccccc3)c2n1", "values": [
      {"measurement": "CL", "setting": "[4]", "value": 0.2, "unit": "L/h/kg"}
    ]},
    {"smiles": "Cc1nn(-c2ccccc2)c2nc(C(=O)O)cc(-c3ccc(N4CCOCC4)cc3)c12", "values": [
      {"measurement": "CL free", "setting": "[1]", "value": "< 1.7", "unit": "L/h/kg"},
      {"measurement": "CL free", "setting": "[2]", "value": "< 2.6", "unit": "L/h/kg"},
      {"measurement": "CL free", "setting": "[5]", "value": "< 2.74", "unit": "L/h/kg"},
      {"measurement": "CL free", "setting": "[3]", "value": 4, "unit": "L/h/kg"}
    ]},
    {"smiles": "CS(=O)(=O)NC(=O)c1cc(N2CCC(N3CCOCC3)CC2)c2c(C3CCC3)nn(-c3ccc(F)cc3)c2n1", "values": [
      {"measurement": "Activity", "setting": "[6]", "value": 9, "unit": "%"},
      {"measurement": "CL free", "setting": "[3]", "value": "< 0.69", "unit": "L/h/kg"}
    ]},
    {"smiles": "COC1CCN(c2cc(C(=O)NS(=O)(=O)N(C)C)nc3c2c(C2CCC2)nn3-c2ccc(F)cc2)CC1", "values": [
      {"measurement": "CL free", "setting": "[7]", "value": 20, "unit": "L/h/kg"},
      {"measurement": "Vdss", "setting": "[8]", "value": 1.37, "unit": "L/kg"},
      {"measurement": "solubility thermodynamic at 24 h", "setting": "[9]", "value": 0.0099, "unit": "mg/mL"},
      {"measurement": "clearance", "setting": "[10]", "value": 0.21, "unit": "L/h/kg"},
      {"measurement": "solubility thermodynamic at 24 h", "setting": "[11]", "value": 0.0109, "unit": "mg/mL"},
      {"measurement": "IC50", "setting": "[12]", "value": "> 100", "unit": "µM"},
      {"measurement": "CL", "setting": "[13]", "value": 0.32, "unit": "L/h/kg"},
      {"measurement": "IC50", "setting": "[14]", "value": 0.36, "unit": "µM"},
      {"measurement": "fraction unbound at 4 h, 5 µM", "setting": "[15]", "value": 0.025},
      {"measurement": "Activity", "setting": "[6]", "value": 4, "unit": "%"},
      {"measurement": "CL free", "setting": "[16]", "value": "< 1.49", "unit": "L/h/kg"},
      {"measurement": "Papp A→B at 1 h, 10 µM", "setting": "[17]", "value": 54.5, "unit": "nm/s"},
      {"measurement": "CL free", "setting": "[5]", "value": "< 0.77", "unit": "L/h/kg"},
      {"measurement": "half-life", "setting": "[18]", "value": 5.4, "unit": "h"},
      {"measurement": "Vdss", "setting": "[19]", "value": 1.38, "unit": "L/kg"},
      {"measurement": "Activity", "setting": "[20]", "value": "Non-Toxic"},
      {"measurement": "CL free", "setting": "[21]", "value": 10.7, "unit": "L/h/kg"},
      {"measurement": "CL free", "setting": "[3]", "value": 3.97, "unit": "L/h/kg"},
      {"measurement": "fraction unbound at 4 h, 5 µM", "setting": "[22]", "value": 0.016},
      {"measurement": "Papp A→B at 1 h, 10 µM", "setting": "[23]", "value": 245, "unit": "nm/s"},
      {"measurement": "fraction unbound at 4 h, 5 µM", "setting": "[24]", "value": 0.02},
      {"measurement": "IC50", "setting": "[25]", "value": "> 100", "unit": "µM"},
      {"measurement": "inhibition (INH)", "setting": "[26]", "value": "Not Active"},
      {"measurement": "half-life", "setting": "[27]", "value": 3.45, "unit": "h"}
    ]},
    {"smiles": "CS(=O)(=O)NC(=O)c1cc(-c2ccc(N3CCC(C#N)CC3)nc2)c2c(C3CCC3)nn(-c3ccccc3)c2n1", "values": [
      {"measurement": "CL", "setting": "[4]", "value": 0.0246, "unit": "L/h/kg"}
    ]},
    {"smiles": "CN(C)S(=O)(=O)NC(=O)c1cc(N2CCC(N3CCOCC3)CC2)c2c(C3CCC3)nn(-c3ccc(F)cc3)c2n1", "values": [
      {"measurement": "CL", "setting": "[13]", "value": 0.19, "unit": "L/h/kg"},
      {"measurement": "CL free", "setting": "[16]", "value": 1.9, "unit": "L/h/kg"},
      {"measurement": "CL free", "setting": "[5]", "value": "< 0.66", "unit": "L/h/kg"},
      {"measurement": "CL free", "setting": "[3]", "value": 2.94, "unit": "L/h/kg"}
    ]},
    {"smiles": "COc1ccc(-c2cc(C(=O)O)nc3c2c(C)nn3-c2ccc(C)cc2)cc1", "values": [
      {"measurement": "CL free", "setting": "[1]", "value": "< 3.59", "unit": "L/h/kg"},
      {"measurement": "CL free", "setting": "[2]", "value": 10.9, "unit": "L/h/kg"},
      {"measurement": "CL free", "setting": "[3]", "value": 15.8, "unit": "L/h/kg"}
    ]}
  ]
}
